Experimental data published in ChEMBL document CHEMBL4622957, “Green asymmetric synthesis of epoxypeptidomimetics and evaluation as human cathepsin K inhibitors” (Bioorg Med Chem, 2020).
pIC50, pKi: −log10 of the molar value. Calls of active or inactive are those of the source. The calls are words filed in the database; no cut-off is given here.

Tests used:
[1] = target: T1, Procathepsin L (Homo sapiens, UniProt P07711); assay: Inhibition of cathepsin L (unknown origin) using fluorogenic Z-FR-MCA as substrate preincubated for 5 mins followed by substrate addition by spectrofluorimetric assay
Target sequence in this assay (P07711 whole entry): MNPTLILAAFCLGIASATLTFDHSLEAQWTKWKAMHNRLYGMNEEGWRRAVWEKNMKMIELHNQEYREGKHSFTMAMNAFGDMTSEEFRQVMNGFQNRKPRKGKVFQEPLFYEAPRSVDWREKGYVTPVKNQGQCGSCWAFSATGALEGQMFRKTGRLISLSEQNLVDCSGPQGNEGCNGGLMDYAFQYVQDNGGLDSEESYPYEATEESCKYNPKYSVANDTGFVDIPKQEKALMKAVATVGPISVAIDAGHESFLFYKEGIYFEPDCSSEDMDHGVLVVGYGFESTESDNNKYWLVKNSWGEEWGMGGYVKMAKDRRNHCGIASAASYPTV

[2] = target: T1, Procathepsin L; assay: Inhibition of cathepsin L (unknown origin) at 25 uM using fluorogenic Z-FR-MCA as substrate preincubated for 5 mins followed by substrate addition by spectrofluorimetric assay relative to control
Target sequence in this assay (P07711 114-333 limits assumed): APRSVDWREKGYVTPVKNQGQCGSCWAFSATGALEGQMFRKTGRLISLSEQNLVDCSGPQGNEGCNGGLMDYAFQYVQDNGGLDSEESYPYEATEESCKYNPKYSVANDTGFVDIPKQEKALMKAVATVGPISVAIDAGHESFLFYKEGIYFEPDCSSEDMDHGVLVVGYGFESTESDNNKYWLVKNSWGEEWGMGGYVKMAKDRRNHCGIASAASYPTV

[3] = target: T2, Cathepsin K (Homo sapiens, UniProt P43235); assay: Inhibition of recombinant human cathepsin K using Z-Phe-Arg-MCA as fluorogenic substrate preincubated for 5 mins followed by substrate addition and measured after 5 mins by fluorimetric analysis
T2 sequence (P43235 whole entry): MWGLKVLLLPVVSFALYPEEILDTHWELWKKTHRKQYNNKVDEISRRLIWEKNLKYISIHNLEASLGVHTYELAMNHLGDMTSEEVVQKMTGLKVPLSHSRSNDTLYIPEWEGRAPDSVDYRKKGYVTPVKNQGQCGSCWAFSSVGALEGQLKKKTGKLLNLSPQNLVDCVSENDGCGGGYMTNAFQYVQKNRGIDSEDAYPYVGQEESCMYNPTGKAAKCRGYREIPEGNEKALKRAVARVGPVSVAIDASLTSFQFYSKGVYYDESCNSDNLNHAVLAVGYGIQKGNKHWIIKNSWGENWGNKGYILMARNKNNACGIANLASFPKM
Outline: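 Recombinant human CatK, expressed in Pichia pastoris and active-site titrated with E-64, was used at 2 nM in 0.1 M sodium acetate pH 5.5 with 2.5 mM DTT and 2.5 mM EDTA at room temperature. Enzyme and inhibitor were preincubated 5 min, then 10 μM Z-Phe-Arg-MCA was added. Fluorescence (ex 380/em 460 nm) was read for 5 min. Triplicates; % inhibition from initial rates; IC50 from ≥7 inhibitor concentrations.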

[4] = target: T3, Cathepsin K (Homo sapiens) (UniProt P43235); assay: Mixed type inhibition of recombinant human cathepsin K by Michaelis-Menten plot analysis
T3 sequence (whole entry): T2 sequence (P43235 whole entry)

[5] = target: T2, Cathepsin K; assay: Binding affinity to recombinant human cathepsin K

pIC50 [1]	inhibition [2] [%]	pIC50 [3]	inhibition [4]	pKi [5]	Structure (SMILES)
		5.66			CCCCCCC[C@H]1O[C@@H]1C(OC(=O)c1ccc(I)cc1)C(=O)NC(C)(C)C (stereo partly drawn)
5.27					CCCCCCC[C@H]1O[C@@H]1C(OC(=O)c1ccc(I)cc1)C(=O)NC1CCCCC1 (stereo partly drawn)
		5.47	Active	5.26	CCCCCCC[C@H]1O[C@@H]1C(OC(=O)c1ccc(I)cc1)C(=O)NCCCC (stereo partly drawn)
	0	5.12			CCCCCCC[C@H]1O[C@@H]1C(OC(=O)C1CCCCC1)C(=O)NC(C)(C)C (stereo partly drawn)

The remaining lines, values behind:

Structure (SMILES)	pIC50 [1]	inhibition [2] [%]	pIC50 [3]	inhibition [4]	pKi [5]
CCCCNC(=O)C([C@H]1O[C@@H]1c1ccccc1Br)N(Cc1ccccc1)C(=O)c1ccccc1 (stereo partly drawn)	< 4.30				
CCCCCCC[C@H]1O[C@@H]1C(OC(=O)CCCCCBr)C(=O)NC(C)(C)C (stereo partly drawn)		0	5.42		
CCCCNC(=O)C([C@H]1O[C@@H]1c1ccccc1[N+](=O)[O-])N(Cc1ccccc1)C(=O)c1ccccc1 (stereo partly drawn)	< 4.30				
CCCCNC(=O)C([C@H]1O[C@@H]1c1ccccc1)N(Cc1ccccc1)C(=O)c1ccccc1 (stereo partly drawn)		0	4.73		
CCCCNC(=O)C([C@H]1O[C@@H]1CC)N(Cc1ccccc1)C(=O)c1ccccc1 (stereo partly drawn)		0			
CCCCNC(=O)C([C@H]1O[C@@H]1c1ccccc1)N(C(=O)c1ccc(I)cc1)C(C)(C)C (stereo partly drawn)		30	5.19	Active	5.02
